From ChEMBL document CHEMBL2331494, “First synthesis and biological evaluation of indeno[2,1-e]pyrazolo[3,4-b]pyrazin-5-one and related derivatives” (2013) come the findings set out here.

Holding throughout (type): functional
Assay [1] concerns Aspergillus flavus. Put plainly: Antifungal activity against Aspergillus flavus AUMC 3214 assessed as growth inhibition at 28 degC after 7 days.
The test system of assay [2] is Trichophyton rubrum. The experiment in a line: Antifungal activity against Trichophyton rubrum AUMC 1804 assessed as growth inhibition at 28 degC after 7 days.
Assay [3] relates to Geotrichum candidum. Put plainly: Antifungal activity against Geotrichum candidum AUMC 226 assessed as diameter of growth inhibition zone at 20 mg/ml at 28 degC after 7 days. Particulars: AUMC 226, 168 h, read-out: DIZ. In a few lines:
(§1)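 Inocula: each fungus grown 7 days in Sabouraud's dextrose broth (30 ml per flask). Plates were 10 cm Petri dishes with 1 ml microbial suspension and 15 ml Sabouraud's dextrose agar each. Compound solutions were applied and the diameter of the growth inhibition zone was recorded.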

Assay [4] concerns Scopulariopsis brevicaulis. The experiment in a line: Antifungal activity against Scopulariopsis brevicaulis AUMC 729 assessed as diameter of growth inhibition zone at 20 mg/ml at 28 degC after 7 days. Particulars: AUMC 729, 168 h, read-out: DIZ. In a few lines: as §1
Assay [5] has as its system Fusarium oxysporum. The experiment in a line: Antifungal activity against Fusarium oxysporum AUMC 5119 assessed as diameter of growth inhibition zone at 20 mg/ml at 28 degC after 7 days. The following applies: AUMC 5119, 168 h, read-out: DIZ. The method, boiled down:
as §1

Assay [6] relates to Aspergillus flavus. Put plainly: Antifungal activity against Aspergillus flavus AUMC 1276 assessed as diameter of growth inhibition zone at 20 mg/ml at 28 degC after 7 days. Particulars: AUMC 1276, 168 h, read-out: DIZ. In a few lines:
as §1

The test system of assay [7] is Trichophyton rubrum. Put plainly: Antifungal activity against Trichophyton rubrum AUMC 1804 assessed as diameter of growth inhibition zone at 20 mg/ml at 28 degC after 7 days. Particulars: AUMC 1804, 168 h, read-out: DIZ. The method, boiled down: as §1
Assay [8] has as its system Candida albicans. The experiment in a line: Antifungal activity against Candida albicans AUMC 418 assessed as diameter of growth inhibition zone at 20 mg/ml at 28 degC after 7 days. The following applies: AUMC 418, 168 h, read-out: DIZ. In a few lines: as §1
For assay [9], the system named is Micrococcus luteus. The experiment in a line: Antibacterial activity against Micrococcus luteus AUMC B-112 assessed as diameter of growth inhibition zone at 20 mg/ml at 28 degC after 48 hrs. Particulars: AUMC B-112, 48 h, read-out: DIZ. The method, boiled down: (§2)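 Inocula: each bacterial strain grown 48 h in nutrient broth (30 ml per flask). For the assay, 1 ml microbial suspension and 15 ml nutrient agar were poured into each 10 cm Petri plate, compound solutions were applied, and the diameter of the inhibition zone was read.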

In assay [10] the test system is Serratia marcescens. Put plainly: Antibacterial activity against Serratia marcescens AUMC B-55 assessed as diameter of growth inhibition zone at 20 mg/ml at 28 degC after 48 hrs. Particulars: AUMC B-55, 48 h, read-out: DIZ. In a few lines:
as §2

For assay [11], the system named is Pseudomonas aeruginosa. The experiment in a line: Antibacterial activity against Pseudomonas aeruginosa AUMC B-73 g assessed as diameter of growth inhibition zone at 20 mg/ml at 28 degC after 48 hrs. The following applies: read-out: DIZ. The method, boiled down:
as §2

Assay [12] concerns Escherichia coli. The experiment in a line: Antibacterial activity against Escherichia coli AUMC B-53 assessed as diameter of growth inhibition zone at 20 mg/ml at 28 degC after 48 hrs. The following applies: AUMC B-53, 48 h, read-out: DIZ. The method, boiled down:
as §2

For assay [13], the system named is Bacillus cereus. Put plainly: Antibacterial activity against Bacillus cereus AUMC B-52 assessed as diameter of growth inhibition zone at 20 mg/ml at 28 degC after 48 hrs. The following applies: AUMC B-52, 48 h, read-out: DIZ. The method, boiled down:
as §2

Assay [14] concerns Staphylococcus aureus. Put plainly: Antibacterial activity against Staphylococcus aureus AUMC B-54 assessed as diameter of growth inhibition zone at 20 mg/ml at 28 degC after 48 hrs. The following applies: AUMC B-54, 48 h, read-out: DIZ. In a few lines:
as §2

Molecules are shown by their SMILES. ≈ marks a conversion by molar mass, not a printed value.

The term MIC denotes the smallest concentration in the dilution series that meets the test's criterion for growth inhibition. Take `Cc1nn(-c2ccccc2)c2nc3c(nc12)/C(=N\NC(N)=S)c1ccccc1-3`: the “diameter of the inhibition zone (DIZ)” value in assay [1] and in assay [2] was 14 mm in each case. Besides, the MIC in [1] (Aspergillus flavus, AUMC 3214, 168 h) amounted to 2500 µg/mL (≈ 6.49 mM); in [2] (Trichophyton rubrum, AUMC 1804, 168 h), 300 µg/mL (≈ 0.778 mM). Also, the zone of inhibition at 20000 µg/mL amounted to 17 mm in [3]; 0 mm in assay [4]; 0 mm in assay [5]; 16 mm in assay [6]; 30 mm in [7]; 0 mm in [8]. In addition, the zone of inhibition at 20000 µg/mL in assay [9] is 0 mm; in assay [10], 0 mm; in assay [11], 0 mm; in [12], 0 mm; in assay [13], 0 mm; in [14], 8 mm.
